Results reported in ChEMBL document CHEMBL1130417 (J Med Chem, 1997).
“And” between values parts separate entries of the source, which are not always exact repeats. Identical values can stand only once.

Assays:
[1] = target: Delta-type opioid receptor (Rattus norvegicus, UniProt P33533); experiment: Inhibition of radioligand [3H]DADLE binding to rat brain Opioid receptor delta 1
How it was run: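 Rat brain membranes were labelled with [3H]DADLE (1.7–2.5 nM) for 3–4 h at 25 °C in Tris-HCl pH 7.4 with 100 mM choline chloride, 3 mM MnCl2, protease inhibitor cocktail and 100 nM DAMGO to block μ sites. Nonspecific binding was set with 20 μM levallorphan. Displacement used 8–10 drug concentrations, run twice. IC50 and slope factor came from curve fitting.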

[2] = target: Opioid receptors; mu & delta (Rattus norvegicus) (UniProt P33533+P33535); experiment: Mu/delta inhibitory ratio of compound determined Rat brain receptors
Sequence of Opioid receptors; mu & delta (Rattus norvegicus) (P33533 whole entry, looked up): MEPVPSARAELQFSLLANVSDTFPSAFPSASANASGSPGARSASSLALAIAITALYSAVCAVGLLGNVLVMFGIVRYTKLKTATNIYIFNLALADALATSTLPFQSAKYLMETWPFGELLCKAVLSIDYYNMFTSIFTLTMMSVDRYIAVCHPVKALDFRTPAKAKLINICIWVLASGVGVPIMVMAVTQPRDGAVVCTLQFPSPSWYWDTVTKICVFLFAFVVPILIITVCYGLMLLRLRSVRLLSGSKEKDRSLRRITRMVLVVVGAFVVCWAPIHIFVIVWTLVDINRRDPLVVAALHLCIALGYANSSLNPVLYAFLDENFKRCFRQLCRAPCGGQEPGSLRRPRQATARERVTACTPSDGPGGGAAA
Sequence of Opioid receptors; mu & delta (Rattus norvegicus) (P33535 whole entry, looked up): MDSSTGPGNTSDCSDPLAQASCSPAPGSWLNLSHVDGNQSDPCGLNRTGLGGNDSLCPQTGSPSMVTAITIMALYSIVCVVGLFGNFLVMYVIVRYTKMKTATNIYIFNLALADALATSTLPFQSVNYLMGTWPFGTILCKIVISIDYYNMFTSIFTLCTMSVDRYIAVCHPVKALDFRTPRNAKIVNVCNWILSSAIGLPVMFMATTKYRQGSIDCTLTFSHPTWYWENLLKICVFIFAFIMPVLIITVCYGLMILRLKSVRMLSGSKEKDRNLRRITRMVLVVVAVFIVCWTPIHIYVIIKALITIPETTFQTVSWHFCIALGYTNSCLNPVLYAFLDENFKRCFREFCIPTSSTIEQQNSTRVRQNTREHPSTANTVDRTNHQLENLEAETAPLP

Mu-type opioid receptor [3] = target: Mu-type opioid receptor (Rattus norvegicus, UniProt P33535); experiment: Inhibition of radioligand [3H]DAMGO binding to rat brain Opioid receptor mu 1 […]
Sequence of Mu-type opioid receptor (Rattus norvegicus, UniProt P33535) (P33535 whole entry): as the sequence (P33535 whole entry, looked up) above
How it was run: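 Rat brain membranes were labelled with [3H]DAMGO (1–3 nM) for 4 h at 25 °C in 50 mM Tris-HCl pH 7.4 with protease inhibitor cocktail. Nonspecific binding was set with 20 μM levallorphan. Displacement used 8–10 drug concentrations, run twice, with drug diluted in Tris pH 7.4 containing 1 mg/mL BSA. IC50 and slope factor came from curve fitting.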

[4] = target: Delta-type opioid receptor (Mus musculus, UniProt P32300); experiment: Agonist activity was evaluated in mouse vas deferens (MVD) preparations at Opioid receptor delta 1; type: functional
Sequence of Delta-type opioid receptor (Mus musculus, UniProt P32300) (P32300 whole entry): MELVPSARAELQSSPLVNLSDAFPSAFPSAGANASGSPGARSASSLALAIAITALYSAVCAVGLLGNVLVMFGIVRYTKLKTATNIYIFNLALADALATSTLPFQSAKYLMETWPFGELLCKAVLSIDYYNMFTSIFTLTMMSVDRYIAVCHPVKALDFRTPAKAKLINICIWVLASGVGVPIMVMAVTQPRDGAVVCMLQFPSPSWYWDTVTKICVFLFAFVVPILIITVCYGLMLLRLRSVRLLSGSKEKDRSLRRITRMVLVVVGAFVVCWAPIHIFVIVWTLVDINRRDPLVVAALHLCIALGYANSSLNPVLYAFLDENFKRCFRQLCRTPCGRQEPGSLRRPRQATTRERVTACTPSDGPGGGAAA
How it was run: (§1)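 Vas deferens from male ICR mice (25–40 g) was held in 37 °C oxygenated magnesium-free Krebs bicarbonate under 0.5 g tension. Tissue was field-stimulated at 0.1 Hz with 2-ms supramaximal pulses.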

Mu-type opioid receptor [5] = target: Mu-type opioid receptor (Cavia porcellus, UniProt P97266); experiment: Agonist activity was evaluated in guinea pig ileum (GPI) preparations at Opioid receptor mu 1; type: functional, tissue-based
Sequence of Mu-type opioid receptor (Cavia porcellus, UniProt P97266) (P97266 whole entry): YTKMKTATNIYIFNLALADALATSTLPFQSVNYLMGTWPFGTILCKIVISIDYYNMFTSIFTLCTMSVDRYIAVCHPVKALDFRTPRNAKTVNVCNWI
How it was run: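 Longitudinal muscle–myenteric plexus strips from male Hartley guinea pig ileum (250–500 g) were held in 37 °C oxygenated Krebs bicarbonate under 1 g tension.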

Cavia porcellus = species on record: Cavia porcellus; experiment: IC50 ratio on Mu receptor of GPI to the delta receptor MVD
How it was run: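 The ratio is guinea pig ileum IC50 divided by mouse vas deferens IC50. Both tissues were electrically stimulated at 0.1 Hz, the ileum with 0.4-ms and the vas deferens with 2-ms pulses, and exposed to cumulative agonist doses.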

Mus musculus = species on record: Mus musculus; experiment: Agonist activity was evaluated in mouse vas deferens (MVD) preparations at opioid delta receptor; type: functional; how it was run: as §1

Sequence of Delta-type opioid receptor (Rattus norvegicus, UniProt P33533) (P33533 whole entry): as the sequence (P33533 whole entry, looked up) above

Structure (SMILES)	IC50 [1] [nM]	Ratio [2]	IC50 (Mu-type opioid receptor [3]) [nM]	also measured
C=CCN1C[C@H](C)N([C@@H](c2ccc(C(=O)N(CC)CC)cc2)c2cccc(F)c2)C[C@H]1C	62.5	> 160	> 10000	
C=CCN1C[C@H](C)N([C@@H](c2ccc(C(=O)N(CC)CC)cc2)c2cccc(I)c2)C[C@H]1C	41.1	82.2	3380	
C=CCN1C[C@H](C)N([C@H](c2ccc(C(=O)N(CC)CC)cc2)c2cccc(I)c2)C[C@H]1C	3.91	314	1230	IC50 [4]: 44.2 nM; IC50 (Mu-type opioid receptor [5]): > 3000 nM
C=CCN1C[C@H](C)N([C@@H](c2ccc(C(=O)N(CC)CC)cc2)c2cccc(O)c2)C[C@H]1C	11.4			
C=CCN1C[C@@H](C)N([C@H](c2ccc(C(=O)N(CC)CC)cc2)c2cccc(F)c2)C[C@@H]1C (single isomer, unassigned)	4.75	> 2110	> 10000	
C=CCN1C[C@@H](C)N([C@H](c2ccc(C(=O)N(CC)CC)cc2)c2cccc(O)c2)C[C@@H]1C (single isomer, unassigned)	1.74			
CC(NC(=O)[C@@H](N)Cc1ccc(O)cc1)C(=O)N[C@@H](Cc1ccccc1)C(=O)N[C@@H](CC(=O)O)C(=O)N[C@H](C(=O)N[C@H](C(=O)NCC(N)=O)C(C)C)C(C)C (single isomer, unassigned) [DELTORPHIN C]				IC50 (Mu-type opioid receptor [5]): 15000 nM
C=CCN1C[C@H](C)N([C@H](c2ccc(C(=O)N(CC)CC)cc2)c2cccc(O)c2)C[C@H]1C (stereo in doubt; (+)-1)	1.49			
C=CCN1C[C@H](C)N([C@@H](c2ccccc2)c2ccc(C(=O)N(CC)CC)cc2)C[C@H]1C (stereo in doubt; (+)-22) [listing 1 of 2 here]	0.94		> 2500	IC50 (Mu-type opioid receptor [5]): 8580 nM
C=CCN1C[C@H](C)N([C@@H](c2ccccc2)c2ccc(C(=O)N(CC)CC)cc2)C[C@H]1C (stereo in doubt; (+)-22) [listing 2 of 2 here]		> 2660		Ratio (Cavia porcellus): 813
C=CCN1C[C@H](C)N([C@H](c2ccc(C(=O)N(CC)CC)cc2)c2cccc(F)c2)C[C@H]1C (stereo in doubt; (+)-23) [listing 1 of 2 here]	2.92		1980	IC50 (Mus musculus): 200 nM; IC50 [4]: 9.77 nM and 10.3 nM; IC50 (Mu-type opioid receptor [5]): 2600 nM
C=CCN1C[C@H](C)N([C@H](c2ccc(C(=O)N(CC)CC)cc2)c2cccc(F)c2)C[C@H]1C (stereo in doubt; (+)-23) [listing 2 of 2 here]		677		Ratio (Cavia porcellus): 265
C=CCN1C[C@H](C)N([C@@H](c2ccc(C(=O)N(CC)CC)cc2)c2cccc(OC)c2)C[C@H]1C (stereo in doubt; (+)-25)			5710	
C=CCN1C[C@H](C)N([C@H](c2ccccc2)c2ccc(C(=O)N(CC)CC)cc2)C[C@H]1C (stereo in doubt; (+)-26) [listing 1 of 2 here]	60		> 10000	
C=CCN1C[C@H](C)N([C@H](c2ccccc2)c2ccc(C(=O)N(CC)CC)cc2)C[C@H]1C (stereo in doubt; (+)-26) [listing 2 of 2 here]		> 167		
C=CCN1C[C@H](C)N([C@H](c2ccc(C(=O)N(CC)CC)cc2)c2cccc(O)c2)C[C@H]1C (stereo in doubt; (-)-1)	58.3			
C=CCN1C[C@H](C)N([C@@H](c2ccccc2)c2ccc(C(=O)N(CC)CC)cc2)C[C@H]1C (stereo in doubt; (-)-22) [listing 1 of 2 here]	852		> 10000	
C=CCN1C[C@H](C)N([C@@H](c2ccccc2)c2ccc(C(=O)N(CC)CC)cc2)C[C@H]1C (stereo in doubt; (-)-22) [listing 2 of 2 here]		> 11.7		
C=CCN1C[C@H](C)N([C@H](c2ccc(C(=O)N(CC)CC)cc2)c2cccc(F)c2)C[C@H]1C (stereo in doubt; (-)-23) [listing 1 of 2 here]	1380		> 10000	
C=CCN1C[C@H](C)N([C@H](c2ccc(C(=O)N(CC)CC)cc2)c2cccc(F)c2)C[C@H]1C (stereo in doubt; (-)-23) [listing 2 of 2 here]		> 7.3		
C=CCN1C[C@H](C)N([C@@H](c2ccc(C(=O)N(CC)CC)cc2)c2cccc(OC)c2)C[C@H]1C (stereo in doubt; (-)-25)			9140	IC50 (Mu-type opioid receptor [5]): 1520 nM
C=CCN1C[C@H](C)N([C@H](c2ccccc2)c2ccc(C(=O)N(CC)CC)cc2)C[C@H]1C (stereo in doubt; (-)-26) [listing 1 of 2 here]	9.22		8450	IC50 [4]: 126 nM; IC50 (Mu-type opioid receptor [5]): 1780 nM
C=CCN1C[C@H](C)N([C@H](c2ccccc2)c2ccc(C(=O)N(CC)CC)cc2)C[C@H]1C (stereo in doubt; (-)-26) [listing 2 of 2 here]		> 916		
